# Data taken from PubChem BioAssay.
# Activity calls are given as the source filed them.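 How the source made its calls, unless noted: active means Her2 level under about 52% in both replicate screens, with viability over 70% of control (limit read from the data); inconclusive means Her2 under the limit in one screen only, or viability under 70%; inactive means Her2 level above the set limit.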
# Experiments:
# [1] = reducers of endogenous Her2 protein level, primary screen, SKBR3 breast tumor cells, AlphaScreen, ATP viability (AID 461); conditions: 18-24 h, measured here: SKBR3 viability, ATP luminescence, at 10 µM;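 on Her2 level: lower value means less Her2 protein in the cells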;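 on viability: percent of carrier control wells set as 100% viability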
# [2] = target: Receptor tyrosine-protein kinase erbB-2 (Homo sapiens) (UniProt P04626); experiment: as above; conditions: 18-24 h, at 10 µM, stronger effect = lower value
# [3] = SK-BR-3 cell growth inhibitors, pilot screen, 24 h, human (AID 572;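 active means viability at or below 10% of carrier control in both of two separate runs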;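 further: compound exposure lasted between 18 and 24 h rather than exactly 24 h; 100% = carrier-treated control wells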); conditions: SK-BR-3 viability, CellTiter-Glo luminescence, at 10 µM, stronger effect = lower value
# [4] = HUVEC growth inhibition – cell-based, human, primary screen (AID 575;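 active means viability at or below 30% in both replicate assays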;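 further: 100% = median of untreated cell wells with 0.1% DMSO on each plate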); conditions: HUVEC proliferation, CellTiter-Glo luminescence, 72 h; at 10 µM; stronger effect = lower value
# How it was run: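 Timing: 72 h treatment at 37 °C; material: HUVEC primary cells; technique: CellTiter-Glo luminescence measuring cellular ATP; controls: vehicle and MePR control wells; measure: percent of median DMSO-control luminescence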
# [5] = growth inhibitors of H69AR lung tumor, primary screen, human, duplicate replicates (AID 580;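 active means viability at or under a set limit in both replicates, limit being median viability minus 3 SD, cut at about 48% in these data, passing the limit was not always enough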;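 further: 100% = mean luminescence of untreated wells and 0% = no signal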); conditions: H69AR lung tumor cells viability, ATP luminescence, 72 h; at 10 µM; stronger effect = lower value
# [6] = reversal of MRP1-mediated doxorubicin resistance, pilot screen, H69AR cells, doxorubicin co-treatment (AID 601;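 active means viability loss from added drug above about 55%, and viability with drug at most 40%, in both replicates, limit read from the data, passing the limit was not always enough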); conditions: CellTiter-Glo, 72 h, at 10 µM; for differential viability (reversal): stronger effect = higher value
# [7] = 384-well plate pilot, post-Golgi transport modulator project, inhibition of yeast transport mutant growth (AID 636; in the data active means inhibition above about 31%); conditions: absorbance 615 nm, about 18 h, stronger effect = higher value
# [8] = growth suppression of yeast trafficking mutant, preliminary HTS, modulators of trafficking downstream of Golgi apparatus project, 1536-format plate, OD 615 nm (AID 637; in the data active means inhibition above about 30%); conditions: yeast transport mutant growth, absorbance 615 nm, 18 h; stronger effect = higher value
# [9] = H69AR cells + 2 uM doxorubicin, measured here: viability with 2 uM doxorubicin, stronger effect = lower value
# [10] = H69AR cells, compound alone cytotoxicity
# Sequence of Receptor tyrosine-protein kinase erbB-2 (Homo sapiens) (P04626 whole entry, looked up): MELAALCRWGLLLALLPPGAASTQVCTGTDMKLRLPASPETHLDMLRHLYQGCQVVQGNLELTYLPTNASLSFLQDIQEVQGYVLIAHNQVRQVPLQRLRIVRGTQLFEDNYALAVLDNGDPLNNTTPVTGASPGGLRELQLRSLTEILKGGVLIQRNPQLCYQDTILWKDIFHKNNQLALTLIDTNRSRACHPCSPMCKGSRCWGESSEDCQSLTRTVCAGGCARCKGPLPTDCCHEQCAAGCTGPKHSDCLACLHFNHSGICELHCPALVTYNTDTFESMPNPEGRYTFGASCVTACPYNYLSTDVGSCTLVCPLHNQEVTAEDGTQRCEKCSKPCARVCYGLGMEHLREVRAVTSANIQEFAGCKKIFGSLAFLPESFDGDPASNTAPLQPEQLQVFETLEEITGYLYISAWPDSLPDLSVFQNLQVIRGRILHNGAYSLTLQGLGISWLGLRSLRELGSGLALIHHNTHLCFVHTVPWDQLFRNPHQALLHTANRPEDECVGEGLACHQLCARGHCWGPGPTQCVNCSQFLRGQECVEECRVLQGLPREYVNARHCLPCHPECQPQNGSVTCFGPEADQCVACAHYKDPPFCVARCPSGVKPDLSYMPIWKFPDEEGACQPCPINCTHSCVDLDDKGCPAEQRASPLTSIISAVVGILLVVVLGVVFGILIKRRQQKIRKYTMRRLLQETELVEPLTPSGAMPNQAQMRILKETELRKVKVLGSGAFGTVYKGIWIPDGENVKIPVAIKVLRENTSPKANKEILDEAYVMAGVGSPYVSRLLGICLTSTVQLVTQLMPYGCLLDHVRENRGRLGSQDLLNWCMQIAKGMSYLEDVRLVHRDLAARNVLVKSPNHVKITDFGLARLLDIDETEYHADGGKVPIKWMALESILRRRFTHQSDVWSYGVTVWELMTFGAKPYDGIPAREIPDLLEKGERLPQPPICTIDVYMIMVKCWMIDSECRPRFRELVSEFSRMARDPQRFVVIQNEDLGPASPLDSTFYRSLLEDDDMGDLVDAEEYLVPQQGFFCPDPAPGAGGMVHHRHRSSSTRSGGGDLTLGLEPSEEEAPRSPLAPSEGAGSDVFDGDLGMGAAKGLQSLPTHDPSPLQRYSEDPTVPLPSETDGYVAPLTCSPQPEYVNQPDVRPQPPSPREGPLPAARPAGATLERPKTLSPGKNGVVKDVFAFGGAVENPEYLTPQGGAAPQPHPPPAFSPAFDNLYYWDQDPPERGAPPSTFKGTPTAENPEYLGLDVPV
SMILES,viability [1] [%],Her2 level [2],viability [3],viability [4],viability [5],differential viability (reversal) ([6]; H69AR cells + 2 uM doxorubicin),"viability [6, 9] [%]","viability [6, 10] [%]",inhibition [7],inhibition [8]
Cc1ccc(S(=O)(=O)Nc2nc3ccccc3nc2NCc2ccco2)cc1,114,93.5% (inactive),114% (inactive),86.7% (inactive),22.5% (active),0.645% (inactive),21.9,22.5,-5.47% (inactive),-6.51% (inactive)
COc1cc(-c2nc(-c3cccc(C(F)(F)F)c3)no2)cc(OC)c1OC,102,99.5% (inactive),102% (inactive),94.4% (inactive),93.4% (inactive),10.7% (inactive),82.6,93.4,-1.87% (inactive),-2.58% (inactive)
CCC1(c2ccc(F)cc2)NC(=O)N(CC(=O)c2ccc[nH]2)C1=O (stereo not given),110,117% (inactive),110% (inactive),99.3% (inactive),96.6% (inactive),9.76% (inactive),86.9,96.6,-2.08% (inactive),-4.83% (inactive)
CC(=O)Nc1ccc2c(c1)nc(CCNC(=O)c1ccccc1)n2C,90.5,89% (inactive),90.5% (inactive),110% (inactive),102% (inactive),15.8% (inactive),85.7,102,-8.36% (inactive),-1.43% (inactive)
CCNC(=O)CC(=O)Nc1ccccc1C(=O)O,104,99.5% (inactive),104% (inactive),125% (inactive),103% (inactive),5.93% (inactive),96.9,103,-5.95% (inactive),-2.67% (inactive)
COc1ccc(C(=O)N2CCN(S(=O)(=O)c3cc(Cl)ccc3OC)CC2)cc1,108,100% (inactive),108% (inactive),95.6% (inactive),103% (inactive),1.29% (inactive),102,103,-2.37% (inactive),8.33% (inactive)
O=C(CCn1c(=S)[nH]c2cc3c(cc2c1=O)OCO3)N1CCN(C2CCCCC2)CC1,90.5,82.5% (inactive),90.5% (inactive),93.8% (inactive),90% (inactive),-2.85% (inactive),92.8,90,-5.54% (inactive),-0.66% (inactive)
CC(=O)N1CCN(Cc2ccc(Br)s2)CC1,93.5,88% (inactive),93.5% (inactive),86.3% (inactive),99.3% (inactive),11.1% (inactive),88.3,99.3,-3.51% (inactive),-1.31% (inactive)
CCCN1C=CC(=C2C(=O)c3ccccc3C2=O)C=C1,88,123% (inactive),88% (inactive),42.9% (inactive),40.8% (active),-3% (inactive),43.8,40.8,-1.92% (inactive),1% (inactive)
Cc1ccc(N2C(=O)c3ccccc3C2Nc2cccnc2)nc1 (stereo not given),94,99.5% (inactive),94% (inactive),85.4% (inactive),83.3% (inactive),-10.8% (inactive),94.1,83.3,-2.18% (inactive),-1.33% (inactive)
O=C(Cc1cccs1)Nc1nnc(CCc2ccccc2)s1,110,91.5% (inactive),110% (inactive),88.7% (inactive),80.7% (inactive),-5.74% (inactive),86.4,80.7,-0.78% (inactive),-0.5% (inactive)
S=C(c1cccs1)N1CCCC1,90.5,110% (inactive),90.5% (inactive),96.7% (inactive),100% (inactive),11.2% (inactive),89.3,100,0.52% (inactive),-8.52% (inactive)
COc1ccc(-c2[nH]nc3c2C(c2ccccc2OC(=O)N2CCOCC2)C(C#N)=C(N)O3)cc1 (stereo not given),120,85.5% (inactive),120% (inactive),96.2% (inactive),88.9% (inactive),1.89% (inactive),87,88.9,-1.58% (inactive),-1.45% (inactive)
O=S(=O)(c1ccc(-c2csc(-c3cccnc3)n2)cc1)N1CCCCC1,106,102% (inactive),106% (inactive),81.1% (inactive),84.2% (inactive),1.22% (inactive),83,84.2,0% (inactive),-1.75% (inactive)
